This is an account of results in publication PMC12155403 (RSC Medicinal Chemistry, 2025).

In one data set the test system is NCI-H146 cells. Conditions: read-out: IC50 (NCI-H146 cells); NCI-H146 SCLC cells; earlier work; cited from earlier work.
A further data set deals with MOLT-4 cells. Nature of the data set: MOLT-4 cell viability. It is filed as cell-based. The settings on record: for IC50: Homo sapiens, MOLT-4, 48 h, read-out: IC50 (MOLT-4 cells). The method in brief:
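MOLT-4 (T-ALL) cells, STR-profiled and mycoplasma-negative, were kept at 37 °C in 5% CO2. Between […] and 1 × 10^5 suspension cells were seeded per well and exposed to test compound for 48 h or 72 h. Viability was read with tetrazolium MTS reagent, and IC50 values were calculated from the viability data.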

The subject of another data set is MOLT-4 xenograft. Description: MOLT-4 T-ALL xenograft mouse model. Conditions: 1.5 mg kg−1, Q4D, i.p., MOLT-4 xenograft mice. It is filed as in vivo. The gist of the method:
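MOLT-4 cells (5 × 10^6) in RPMI:Matrigel 1:1 were implanted s.c. in the right flank of 5-week-old CB-17 SCID mice. At mean tumour ~150 mm3, mice were randomised (n = 6 per group) to vehicle or 1.5 mg kg−1 i.p. every 4 days. The vehicle was 50% Phosal 50 PG, 45% Miglyol 810 N and 5% polysorbate 80. Calipers were used twice weekly, volume = (L × W2) × 0.5.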

The next data set deals with platelets. Description: In vivo platelet toxicity assay. Conditions: single dose 1.5 mg kg−1, i.p., mice.
Another data set relates to SCLC cell lines. Nature of the data set: Viability of a panel of SCLC cell lines. It counts as cell-based. The settings on record: 72 h. The gist of the method: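 SCLC lines came from the NCI-Navy Medical Oncology supply, with H146 from ATCC. Stocks were STR-profiled and mycoplasma-negative, kept at 37 °C and 5% CO2.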
The test system of another data set is human platelets. Nature of the data set: Human platelet viability assay. It counts as cell-based.
Data set [1] concerns the target T1, Bcl-xL (Homo sapiens, UniProt Q07817). Description: Bcl-xL degradation in MOLT-4 cells. It counts as cell-based. The method in brief: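 MOLT-4 cells (RPMI 1640, 10% FBS, 1% penicillin–streptomycin, 37 °C, 5% CO2) were treated for 16 h across a concentration series, or at 100 nM over a time course. Where stated, cells had 1 μM MG-132 pretreatment for 2 h. Lysates were run on 4–20% Tris-glycine gels and blotted to PVDF, with ECL detection. Band densities were normalised to β-actin, three independent experiments, mean ± SD.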

Data set [2] concerns PARP and caspase-3 cleavage. Nature of the data set: Western blot of cleaved PARP and cleaved caspase-3 in MOLT-4 cells. Conditions: 16 h. It counts as cell-based. The method in brief:
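MOLT-4 cells were treated for 16 h across a concentration series. Lysates were immunoblotted (4–20% Tris-glycine gels, PVDF, 5% milk/TBST block, primary antibody overnight at 4 °C, HRP secondary, ECL) for cleaved PARP and cleaved caspase-3. Full-length PARP was detected by stripping and reprobing the membrane. Bands were normalised to β-actin.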
(In western blotting, separated proteins are transferred to a membrane and probed.)

The target in data set [3] is T1, Bcl-xL. Description: Bcl-xL levels in human platelets. It counts as cell-based. Conditions: 48 h.

T1 sequence (Q07817 whole entry): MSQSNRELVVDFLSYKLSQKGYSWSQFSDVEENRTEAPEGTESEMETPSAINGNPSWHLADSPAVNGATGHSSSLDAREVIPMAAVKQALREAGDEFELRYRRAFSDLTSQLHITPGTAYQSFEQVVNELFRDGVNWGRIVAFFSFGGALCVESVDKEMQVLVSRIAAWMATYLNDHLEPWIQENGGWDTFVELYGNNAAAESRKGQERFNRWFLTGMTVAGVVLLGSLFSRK

What is called IC50 is the concentration that inhibits the measured activity by half. As for `Cc1ncsc1-c1ccc([C@H](C)NC(=O)[C@@H]2C[C@@H](O)CN2C(=O)[C@@H](NC(=O)CCCCCC(=O)N2CCN(CC[C@H](CSc3ccccc3)Nc3ccc(S(=O)(=O)NC(=O)c4ccc(N5CCN(CC6=C(c7ccc(Cl)cc7)CCC(C)(C)C6)CC5)cc4)cc3S(=O)(=O)C(F)(F)F)CC2)C(C)(C)C)cc1` [DT2216], in the data set on NCI-H146 cells, the IC50 is 278 nM. For the molecule `CN(CCOCCOCCOCC#Cc1cccc2c1CN(C1CCC(=O)NC1=O)C2=O)CC[C@H](CSc1ccccc1)Nc1ccc(S(=O)(=O)NC(=O)c2ccc(N3CCN(CC4=C(c5ccc(Cl)cc5)CCC(C)(C)C4)CC3)cc2)cc1S(=O)(=O)C(F)(F)F` (stereo partly shown) [4a], the IC50 in the data set on MOLT-4 cells was 4.1 nM. Consider `CN(CCOCCOCCOCCCc1cccc2c1C(=O)N(C1CCC(=O)NC1=O)C2=O)CC[C@H](CSc1ccccc1)Nc1ccc(S(=O)(=O)NC(=O)c2ccc(N3CCN(CC4=C(c5ccc(Cl)cc5)CCC(C)(C)C4)CC3)cc2)cc1S(=O)(=O)C(F)(F)F` (stereo partly shown) [2c], for which, in the data set with MOLT-4 cells, the IC50 is 6.2 nM.

As for `CN(CCOCCOCCN1CCN(c2cccc3c2C(=O)N(C2CCC(=O)NC2=O)C3=O)CC1)CC[C@H](CSc1ccccc1)Nc1ccc(S(=O)(=O)NC(=O)c2ccc(N3CCN(CC4=C(c5ccc(Cl)cc5)CCC(C)(C)C4)CC3)cc2)cc1S(=O)(=O)C(F)(F)F` (stereo partly shown) [2d], the IC50 in the data set with MOLT-4 cells is 10.6 nM. Further, the “fold weaker cellular activity than 2b” value with MOLT-4 cells (vs 2b, MOLT-4 cells) came out at 2 fold.

Take `CC1(C)CCC(c2ccc(Cl)cc2)=C(CN2CCN(c3ccc(C(=O)NS(=O)(=O)c4ccc(N[C@H](CCN(CCOCCOCCOCCNc5cccc6c5C(=O)N(C5CCC(=O)NC5=O)C6=O)C5COC5)CSc5ccccc5)c(S(=O)(=O)C(F)(F)F)c4)cc3)CC2)C1` (stereo partly shown) [1f]: in the data set with MOLT-4 cells, the IC50 is 397 nM. Consider `CN(CCOCCOCCN1CCC(CCc2cccc3c2C(=O)N(C2CCC(=O)NC2=O)C3=O)CC1)CC[C@H](CSc1ccccc1)Nc1ccc(S(=O)(=O)NC(=O)c2ccc(N3CCN(CC4=C(c5ccc(Cl)cc5)CCC(C)(C)C4)CC3)cc2)cc1S(=O)(=O)C(F)(F)F` (stereo partly shown) [2f], for which the IC50 in the data set with MOLT-4 cells worked out at 45.5 nM. For `CN(CCOCCOCCOCCCc1ccc2c(c1)C(=O)N(C1CCC(=O)NC1=O)C2=O)CC[C@H](CSc1ccccc1)Nc1ccc(S(=O)(=O)NC(=O)c2ccc(N3CCN(CC4=C(c5ccc(Cl)cc5)CCC(C)(C)C4)CC3)cc2)cc1S(=O)(=O)C(F)(F)F` (stereo partly shown) [3b], the IC50 in the data set with MOLT-4 cells was 4.3 nM.

For `CC1(C)CCC(c2ccc(Cl)cc2)=C(CN2CCN(c3ccc(C(=O)NS(=O)(=O)c4ccc(N[C@H](CCN(CCOCCOCCOCCNc5cccc6c5C(=O)N(C5CCC(=O)NC5=O)C6=O)C5CCC5)CSc5ccccc5)c(S(=O)(=O)C(F)(F)F)c4)cc3)CC2)C1` (stereo partly shown) [1e], the IC50 with MOLT-4 cells was found to be 330 nM. For the molecule `CN(CCOCCOCCOCC#Cc1ccc2c(c1)CN(C1CCC(=O)NC1=O)C2=O)CC[C@H](CSc1ccccc1)Nc1ccc(S(=O)(=O)NC(=O)c2ccc(N3CCN(CC4=C(c5ccc(Cl)cc5)CCC(C)(C)C4)CC3)cc2)cc1S(=O)(=O)C(F)(F)F` (stereo partly shown) [5a], the IC50 in the data set with MOLT-4 cells came out at 2.1 nM. Take `CN(CCOCCOCCOCCCc1cccc2c1CN(C1CCC(=O)NC1=O)C2=O)CC[C@H](CSc1ccccc1)Nc1ccc(S(=O)(=O)NC(=O)c2ccc(N3CCN(CC4=C(c5ccc(Cl)cc5)CCC(C)(C)C4)CC3)cc2)cc1S(=O)(=O)C(F)(F)F` (stereo partly shown) [4b]: in the data set on MOLT-4 cells, the IC50 is 4.5 nM. On the same count and under the same terms, the value for `CC1(C)CCC(c2ccc(Cl)cc2)=C(CN2CCN(c3ccc(C(=O)NS(=O)(=O)c4ccc(N[C@H](CCNCCOCCOCCOCCNc5cccc6c5C(=O)N(C5CCC(=O)NC5=O)C6=O)CSc5ccccc5)c(S(=O)(=O)C(F)(F)F)c4)cc3)CC2)C1` (stereo partly shown) [1a] was 59.7 nM; that for `CN(CCOCCOCCOCCOc1cccc2c1C(=O)N(C1CCC(=O)NC1=O)C2=O)CC[C@H](CSc1ccccc1)Nc1ccc(S(=O)(=O)NC(=O)c2ccc(N3CCN(CC4=C(c5ccc(Cl)cc5)CCC(C)(C)C4)CC3)cc2)cc1S(=O)(=O)C(F)(F)F` (stereo partly shown) [2a] was 10.4 nM; that for `CC1(C)CCC(c2ccc(Cl)cc2)=C(CN2CCN(c3ccc(C(=O)NS(=O)(=O)c4ccc(N[C@H](CCN(CCOCCOCCOCCNc5cccc6c5C(=O)N(C5CCC(=O)NC5=O)C6=O)C5CCCCC5)CSc5ccccc5)c(S(=O)(=O)C(F)(F)F)c4)cc3)CC2)C1` (stereo partly shown) [1i] was > 1000 nM. For `CC1(C)CCC(c2ccc(Cl)cc2)=C(CN2CCN(c3ccc(C(=O)NS(=O)(=O)c4ccc(N[C@H](CCN(CCOCCOCCOCCNc5cccc6c5C(=O)N(C5CCC(=O)NC5=O)C6=O)CC5CCC5)CSc5ccccc5)c(S(=O)(=O)C(F)(F)F)c4)cc3)CC2)C1` (stereo partly shown) [1g], in the data set with MOLT-4 cells, the IC50 was found to be 326 nM. Turning to `CN(CCOCCOCCOCCCc1ccc2c(c1)CN(C1CCC(=O)NC1=O)C2=O)CC[C@H](CSc1ccccc1)Nc1ccc(S(=O)(=O)NC(=O)c2ccc(N3CCN(CC4=C(c5ccc(Cl)cc5)CCC(C)(C)C4)CC3)cc2)cc1S(=O)(=O)C(F)(F)F` (stereo partly shown) [PZ671], the tumor growth entry in the data set on MOLT-4 xenograft was “markedly suppressed the tumor growth”. Besides, the platelet count recovery entry with platelets is reported as “rapid recovery observed from the second day onward”. For the same molecule, the IC50 in the data set on MOLT-4 cells was 1.3 nM. For the same molecule, the “fold improved cellular activity against MOLT-4 cells compared to XZ739” value with MOLT-4 cells (vs XZ739, listed as 5b) is reported as 8 fold. Besides, in the data set with SCLC cell lines, the “cell killing potency in SCLC cell lines compared to XZ739” value is “more potent than XZ739”. In addition, the “selectivity for MOLT-4 cells over platelets” value with human platelets came to 25 fold. The “fold decrease in selectivity for MOLT-4 cells over platelets compared to XZ739” value in the data set with human platelets (vs XZ739) is on record as ~5 fold. Further, on Bcl-xL [1] (MOLT-4 cells, 100 nM), the “time to almost complete Bcl-xL degradation” value was determined as 4 h and the “time to significantly reduced Bcl-xL protein levels” value is ≤ 2 h. In addition, at Bcl-xL [1] (MOLT-4 cells, pretreatment with 1 μM MG-132 for 2 h), the “Bcl-xL degradation after proteasome inhibitor pretreatment” value is reported as “blocked”. For the same molecule, at Bcl-xL [1] (vs XZ739, MOLT-4 cells), the “fold enhanced degradation potency against Bcl-xL compared to XZ739” value is on record as ~6 fold. The “PARP and caspase-3 cleavage” value in data set [2] was “dose-dependently increased”. Further, the “concentration at which Bcl-xL is degraded in human platelets” value on Bcl-xL [3] is “above 1 μM”.

For the molecule `CN(CCOCCOCCOCC#Cc1ccc2c(c1)C(=O)N(C1CCC(=O)NC1=O)C2=O)CC[C@H](CSc1ccccc1)Nc1ccc(S(=O)(=O)NC(=O)c2ccc(N3CCN(CC4=C(c5ccc(Cl)cc5)CCC(C)(C)C4)CC3)cc2)cc1S(=O)(=O)C(F)(F)F` (stereo partly shown) [3a], in the data set with MOLT-4 cells, the 50% inhibitory concentration (IC50) stood at 14.3 nM. Moreover, the “fold reduced potency against MOLT-4 cells compared to 2b” value in the data set on MOLT-4 cells (vs C4-substituted 2b) was ~3 fold.

For `CN(CCOCCOCCN1CCC(C#Cc2cccc3c2C(=O)N(C2CCC(=O)NC2=O)C3=O)CC1)CC[C@H](CSc1ccccc1)Nc1ccc(S(=O)(=O)NC(=O)c2ccc(N3CCN(CC4=C(c5ccc(Cl)cc5)CCC(C)(C)C4)CC3)cc2)cc1S(=O)(=O)C(F)(F)F` (stereo partly shown) [2e], the IC50 in the data set with MOLT-4 cells turned out to be 36.1 nM. Also, the “fold reduced activity compared to 2d” value in the data set on MOLT-4 cells (vs 2d, MOLT-4 cells) was ~4 fold. Turning to `CC1(C)CCC(c2ccc(Cl)cc2)=C(CN2CCN(c3ccc(C(=O)NS(=O)(=O)c4ccc(N[C@H](CCN(CCOCCOCCOCCNc5cccc6c5C(=O)N(C5CCC(=O)NC5=O)C6=O)C5CC5)CSc5ccccc5)c(S(=O)(=O)C(F)(F)F)c4)cc3)CC2)C1` (stereo partly shown) [1d], in the data set on MOLT-4 cells, the IC50 amounted to 297 nM.

Take `CCN(CCOCCOCCOCCNc1cccc2c1C(=O)N(C1CCC(=O)NC1=O)C2=O)CC[C@H](CSc1ccccc1)Nc1ccc(S(=O)(=O)NC(=O)c2ccc(N3CCN(CC4=C(c5ccc(Cl)cc5)CCC(C)(C)C4)CC3)cc2)cc1S(=O)(=O)C(F)(F)F` (stereo partly shown) [1b]: the IC50 in the data set with MOLT-4 cells was 52.8 nM. The same measure, in the same setting: then `CC1(C)CCC(c2ccc(Cl)cc2)=C(CN2CCN(c3ccc(C(=O)NS(=O)(=O)c4ccc(N[C@H](CCN5CCOCC5)CSc5ccccc5)c(S(=O)(=O)C(F)(F)F)c4)cc3)CC2)C1` [ABT-263, navitoclax, reference compound], with 202 nM. On to `CN(CCOCCOCCOCC#Cc1cccc2c1C(=O)N(C1CCC(=O)NC1=O)C2=O)CC[C@H](CSc1ccccc1)Nc1ccc(S(=O)(=O)NC(=O)c2ccc(N3CCN(CC4=C(c5ccc(Cl)cc5)CCC(C)(C)C4)CC3)cc2)cc1S(=O)(=O)C(F)(F)F` (stereo partly shown) [2b], for which the IC50 with MOLT-4 cells amounted to 5.2 nM. For the same molecule, in the data set on MOLT-4 cells (vs 2a), the “fold increase in potency against MOLT-4 cells compared to 2a” value turned out to be 2 fold.
